Assay [1] concerns the target T1, Tyrosine-protein phosphatase non-receptor type 2 (Homo sapiens, UniProt P17706).
T1 sequence (P17706 whole entry): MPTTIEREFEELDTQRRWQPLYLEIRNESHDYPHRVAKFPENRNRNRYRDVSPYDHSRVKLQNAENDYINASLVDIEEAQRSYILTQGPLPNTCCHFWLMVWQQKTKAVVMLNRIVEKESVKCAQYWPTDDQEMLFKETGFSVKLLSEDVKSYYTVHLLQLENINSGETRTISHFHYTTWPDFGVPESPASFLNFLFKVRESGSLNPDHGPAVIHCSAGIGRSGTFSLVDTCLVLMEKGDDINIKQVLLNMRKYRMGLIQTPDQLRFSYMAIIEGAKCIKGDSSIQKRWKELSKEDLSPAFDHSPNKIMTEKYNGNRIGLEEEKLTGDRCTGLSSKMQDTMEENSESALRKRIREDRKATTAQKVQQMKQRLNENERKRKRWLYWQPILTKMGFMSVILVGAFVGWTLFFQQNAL
The experiment in a line: Inhibitory activity against Protein tyrosine phosphatase TCPTP. In a few lines: (§1)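 Phosphatase activity was read with 3,6-fluorescein diphosphate (FDP) as substrate, at roughly the KM concentration for each enzyme. IC50 came from 10 inhibitor concentrations fitted to a four-parameter equation, with errors under 10%. Constructs: flag-PTP1B (1–320); flag-CD45 intracellular domain; GST-PTPβ, GST-SHP1 and GST-SHP2; human recombinant TCPTP from E. coli; flag-CDC25a from baculovirus-infected Sf9 cells.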

Assay [2] addresses T2, Tyrosine-protein phosphatase non-receptor type 1 (Homo sapiens, UniProt P18031).
T2 sequence (P18031 whole entry): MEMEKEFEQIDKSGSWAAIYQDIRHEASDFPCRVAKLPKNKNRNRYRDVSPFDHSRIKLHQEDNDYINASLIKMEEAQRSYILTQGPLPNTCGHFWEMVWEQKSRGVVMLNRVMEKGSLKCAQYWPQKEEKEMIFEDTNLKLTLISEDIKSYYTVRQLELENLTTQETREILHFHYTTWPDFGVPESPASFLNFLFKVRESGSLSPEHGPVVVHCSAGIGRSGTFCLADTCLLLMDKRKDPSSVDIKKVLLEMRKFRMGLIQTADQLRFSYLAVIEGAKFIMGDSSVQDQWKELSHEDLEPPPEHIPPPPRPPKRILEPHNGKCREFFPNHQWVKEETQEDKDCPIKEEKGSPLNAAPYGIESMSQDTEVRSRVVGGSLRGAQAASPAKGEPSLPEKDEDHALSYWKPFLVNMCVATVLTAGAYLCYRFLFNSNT
The experiment in a line: Inhibitory activity against Protein tyrosine phosphatase 1B (PTP1B). In a few lines:
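Phosphatase activity was read with 3,6-fluorescein diphosphate (FDP) as substrate, at roughly the KM concentration for each enzyme. Constructs: flag-PTP1B (1–320); flag-CD45 intracellular domain; GST-PTPβ, GST-SHP1 and GST-SHP2; human recombinant TCPTP from E. coli; flag-CDC25a from baculovirus-infected Sf9 cells.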

For assay [3], the target named is T3, Receptor-type tyrosine-protein phosphatase C (Homo sapiens, UniProt P08575).
T3 sequence (P08575 whole entry): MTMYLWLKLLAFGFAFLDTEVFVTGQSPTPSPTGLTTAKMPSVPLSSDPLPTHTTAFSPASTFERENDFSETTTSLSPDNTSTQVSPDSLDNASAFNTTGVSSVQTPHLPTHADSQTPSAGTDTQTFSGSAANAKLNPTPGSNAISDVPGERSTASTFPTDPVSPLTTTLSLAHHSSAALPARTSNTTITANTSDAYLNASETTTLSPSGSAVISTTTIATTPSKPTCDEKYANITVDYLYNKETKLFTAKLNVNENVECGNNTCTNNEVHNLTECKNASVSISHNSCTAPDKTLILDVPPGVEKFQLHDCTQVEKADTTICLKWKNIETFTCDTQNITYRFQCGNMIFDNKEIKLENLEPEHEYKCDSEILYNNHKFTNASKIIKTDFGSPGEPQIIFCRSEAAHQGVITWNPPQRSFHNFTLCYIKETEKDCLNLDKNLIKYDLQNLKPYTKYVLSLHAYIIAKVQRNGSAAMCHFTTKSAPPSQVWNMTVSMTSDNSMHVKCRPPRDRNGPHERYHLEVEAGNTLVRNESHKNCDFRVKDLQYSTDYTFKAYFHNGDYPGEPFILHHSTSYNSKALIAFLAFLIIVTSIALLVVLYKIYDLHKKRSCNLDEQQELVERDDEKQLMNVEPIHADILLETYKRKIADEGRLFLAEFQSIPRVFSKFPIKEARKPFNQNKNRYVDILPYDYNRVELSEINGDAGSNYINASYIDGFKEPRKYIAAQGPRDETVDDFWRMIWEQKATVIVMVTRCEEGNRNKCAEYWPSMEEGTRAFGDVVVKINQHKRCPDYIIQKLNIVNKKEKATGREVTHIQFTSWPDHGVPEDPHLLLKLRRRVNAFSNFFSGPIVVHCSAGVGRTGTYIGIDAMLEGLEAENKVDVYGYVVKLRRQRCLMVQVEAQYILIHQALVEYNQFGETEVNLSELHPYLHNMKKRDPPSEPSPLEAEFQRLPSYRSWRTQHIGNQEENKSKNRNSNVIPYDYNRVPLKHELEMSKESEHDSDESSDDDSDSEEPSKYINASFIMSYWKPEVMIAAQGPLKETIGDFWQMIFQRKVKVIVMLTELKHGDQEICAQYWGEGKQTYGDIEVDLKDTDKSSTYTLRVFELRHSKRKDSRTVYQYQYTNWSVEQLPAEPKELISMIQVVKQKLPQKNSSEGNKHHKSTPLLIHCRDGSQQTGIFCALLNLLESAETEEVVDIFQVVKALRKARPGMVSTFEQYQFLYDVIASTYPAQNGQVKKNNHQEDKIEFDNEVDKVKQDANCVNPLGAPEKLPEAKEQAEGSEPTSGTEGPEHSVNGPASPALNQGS
Description: Inhibitory activity against Protein tyrosine phosphatase CD45. In a few lines: as §1

In assay [4] the target is T2, Tyrosine-protein phosphatase non-receptor type 1. Description: Binding affinity towards the site of PTP1B enzyme.
In assay [5] the target is Receptor-type tyrosine-protein phosphatase beta (Homo sapiens, UniProt P23467). Description: Inhibitory activity against Protein tyrosine phosphatase PTPbeta. In a few lines: as §1
Chain of Receptor-type tyrosine-protein phosphatase beta (P23467 whole entry): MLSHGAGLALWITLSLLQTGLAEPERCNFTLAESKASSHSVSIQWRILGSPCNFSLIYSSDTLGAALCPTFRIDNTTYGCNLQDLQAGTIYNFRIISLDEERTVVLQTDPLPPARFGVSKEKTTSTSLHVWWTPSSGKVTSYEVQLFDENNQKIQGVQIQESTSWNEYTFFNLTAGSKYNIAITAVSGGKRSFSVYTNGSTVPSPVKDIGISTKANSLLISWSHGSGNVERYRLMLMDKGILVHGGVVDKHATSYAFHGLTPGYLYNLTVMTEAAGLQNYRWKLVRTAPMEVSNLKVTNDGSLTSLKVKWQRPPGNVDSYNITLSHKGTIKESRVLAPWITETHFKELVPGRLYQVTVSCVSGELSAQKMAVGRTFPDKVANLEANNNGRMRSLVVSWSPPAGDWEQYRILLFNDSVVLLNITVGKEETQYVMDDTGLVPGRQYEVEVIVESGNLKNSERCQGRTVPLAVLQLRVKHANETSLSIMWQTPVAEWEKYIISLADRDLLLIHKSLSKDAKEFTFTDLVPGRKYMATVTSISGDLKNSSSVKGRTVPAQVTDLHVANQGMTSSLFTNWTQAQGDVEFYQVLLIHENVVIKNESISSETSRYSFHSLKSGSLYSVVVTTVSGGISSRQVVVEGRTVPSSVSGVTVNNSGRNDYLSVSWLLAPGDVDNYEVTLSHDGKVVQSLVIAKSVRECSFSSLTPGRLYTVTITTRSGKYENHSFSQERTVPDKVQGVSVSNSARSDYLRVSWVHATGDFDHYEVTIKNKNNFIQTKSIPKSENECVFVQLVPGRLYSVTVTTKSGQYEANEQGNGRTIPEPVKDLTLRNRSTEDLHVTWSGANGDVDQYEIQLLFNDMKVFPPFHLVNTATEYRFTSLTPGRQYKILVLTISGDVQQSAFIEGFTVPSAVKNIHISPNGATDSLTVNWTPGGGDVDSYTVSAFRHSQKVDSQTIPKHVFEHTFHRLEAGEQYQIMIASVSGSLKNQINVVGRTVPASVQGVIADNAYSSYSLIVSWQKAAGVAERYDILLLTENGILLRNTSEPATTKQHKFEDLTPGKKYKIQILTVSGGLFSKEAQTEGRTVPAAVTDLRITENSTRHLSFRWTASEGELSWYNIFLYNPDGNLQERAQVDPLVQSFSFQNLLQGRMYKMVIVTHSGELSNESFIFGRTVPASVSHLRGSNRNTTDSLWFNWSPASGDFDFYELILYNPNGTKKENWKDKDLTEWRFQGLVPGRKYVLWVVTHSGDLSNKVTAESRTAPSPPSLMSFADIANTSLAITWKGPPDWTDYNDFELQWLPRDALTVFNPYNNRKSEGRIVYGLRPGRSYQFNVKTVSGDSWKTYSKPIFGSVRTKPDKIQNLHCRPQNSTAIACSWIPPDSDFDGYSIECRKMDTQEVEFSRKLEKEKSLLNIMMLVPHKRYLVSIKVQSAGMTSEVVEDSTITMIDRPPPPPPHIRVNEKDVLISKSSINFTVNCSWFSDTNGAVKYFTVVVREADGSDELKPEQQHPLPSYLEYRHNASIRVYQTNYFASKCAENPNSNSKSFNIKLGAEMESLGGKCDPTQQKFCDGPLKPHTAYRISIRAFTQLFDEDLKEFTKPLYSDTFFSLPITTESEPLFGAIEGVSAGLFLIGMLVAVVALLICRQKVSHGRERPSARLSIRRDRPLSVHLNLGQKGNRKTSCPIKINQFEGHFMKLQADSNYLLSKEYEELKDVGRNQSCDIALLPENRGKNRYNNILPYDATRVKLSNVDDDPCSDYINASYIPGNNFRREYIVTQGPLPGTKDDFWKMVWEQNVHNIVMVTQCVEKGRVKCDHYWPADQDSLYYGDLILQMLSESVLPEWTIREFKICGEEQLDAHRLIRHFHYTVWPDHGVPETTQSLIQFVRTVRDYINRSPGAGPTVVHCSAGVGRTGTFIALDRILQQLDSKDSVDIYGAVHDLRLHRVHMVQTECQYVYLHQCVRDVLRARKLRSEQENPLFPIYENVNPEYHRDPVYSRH
For assay [6], the target named is Tyrosine-protein phosphatase non-receptor type 6 (Homo sapiens, UniProt P29350). Description: Inhibitory activity against Protein tyrosine phosphatase SHP-1. In a few lines: as §1
Chain of Tyrosine-protein phosphatase non-receptor type 6 (P29350 whole entry): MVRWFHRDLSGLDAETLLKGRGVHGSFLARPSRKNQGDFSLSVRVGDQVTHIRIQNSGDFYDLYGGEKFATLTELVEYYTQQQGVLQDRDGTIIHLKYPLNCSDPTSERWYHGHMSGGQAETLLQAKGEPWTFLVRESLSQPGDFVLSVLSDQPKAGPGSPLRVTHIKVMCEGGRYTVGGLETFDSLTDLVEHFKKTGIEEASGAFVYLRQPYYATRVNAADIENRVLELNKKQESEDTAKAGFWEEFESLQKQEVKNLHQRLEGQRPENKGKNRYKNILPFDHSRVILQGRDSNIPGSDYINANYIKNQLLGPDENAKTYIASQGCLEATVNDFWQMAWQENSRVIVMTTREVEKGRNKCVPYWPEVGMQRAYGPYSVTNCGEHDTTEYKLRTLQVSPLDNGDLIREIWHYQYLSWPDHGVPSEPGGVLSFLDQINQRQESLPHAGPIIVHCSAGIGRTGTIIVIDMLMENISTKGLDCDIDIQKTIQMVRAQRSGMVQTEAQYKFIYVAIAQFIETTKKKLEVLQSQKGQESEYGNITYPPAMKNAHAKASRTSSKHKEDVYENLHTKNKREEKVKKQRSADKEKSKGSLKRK
Assay [7] has as its target T4, Tyrosine-protein phosphatase non-receptor type 11 (Homo sapiens, UniProt Q06124).
T4 sequence (Q06124 whole entry): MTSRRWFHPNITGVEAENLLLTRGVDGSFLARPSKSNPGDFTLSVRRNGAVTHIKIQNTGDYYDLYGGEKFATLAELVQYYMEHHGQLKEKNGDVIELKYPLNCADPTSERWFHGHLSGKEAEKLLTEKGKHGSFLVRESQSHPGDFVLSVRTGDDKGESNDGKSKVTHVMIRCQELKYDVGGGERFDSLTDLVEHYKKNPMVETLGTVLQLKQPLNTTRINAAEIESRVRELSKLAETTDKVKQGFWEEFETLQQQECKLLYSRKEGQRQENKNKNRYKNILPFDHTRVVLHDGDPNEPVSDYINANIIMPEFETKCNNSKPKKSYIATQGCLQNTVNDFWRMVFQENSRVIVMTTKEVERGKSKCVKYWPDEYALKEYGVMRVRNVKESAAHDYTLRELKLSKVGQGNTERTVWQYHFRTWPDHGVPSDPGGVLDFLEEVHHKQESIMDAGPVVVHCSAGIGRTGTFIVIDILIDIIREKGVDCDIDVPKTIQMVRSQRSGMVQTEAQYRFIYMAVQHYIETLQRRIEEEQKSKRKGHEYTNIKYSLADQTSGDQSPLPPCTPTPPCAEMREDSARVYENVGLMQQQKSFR
Description: Inhibitory activity against Protein tyrosine phosphatase SHP-2. In a few lines: as §1

Assay [8] has as its target T5, M-phase inducer phosphatase 1 (Homo sapiens, UniProt P30304).
T5 sequence (P30304 whole entry): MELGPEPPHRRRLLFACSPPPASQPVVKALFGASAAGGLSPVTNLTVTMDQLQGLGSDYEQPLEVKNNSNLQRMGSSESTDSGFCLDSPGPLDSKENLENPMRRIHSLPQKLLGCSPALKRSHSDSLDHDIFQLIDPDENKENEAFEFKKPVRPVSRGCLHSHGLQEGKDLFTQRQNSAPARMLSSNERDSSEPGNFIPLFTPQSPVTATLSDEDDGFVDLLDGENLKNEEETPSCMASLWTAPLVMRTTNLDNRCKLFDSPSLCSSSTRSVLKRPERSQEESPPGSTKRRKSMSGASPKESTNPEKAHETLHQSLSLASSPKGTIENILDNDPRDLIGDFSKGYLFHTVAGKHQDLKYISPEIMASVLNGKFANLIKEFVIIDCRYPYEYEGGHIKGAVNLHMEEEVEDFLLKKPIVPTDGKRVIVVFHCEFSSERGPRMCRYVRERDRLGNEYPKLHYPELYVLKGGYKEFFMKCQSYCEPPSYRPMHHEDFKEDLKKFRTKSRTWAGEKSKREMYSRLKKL
Description: Inhibitory activity against Protein tyrosine phosphatase cell division cycle 25A. In a few lines:
as §1

The target in assay [9] is T6, Tyrosine-protein phosphatase non-receptor type 4 (Homo sapiens, UniProt P29074).
T6 sequence (P29074 whole entry): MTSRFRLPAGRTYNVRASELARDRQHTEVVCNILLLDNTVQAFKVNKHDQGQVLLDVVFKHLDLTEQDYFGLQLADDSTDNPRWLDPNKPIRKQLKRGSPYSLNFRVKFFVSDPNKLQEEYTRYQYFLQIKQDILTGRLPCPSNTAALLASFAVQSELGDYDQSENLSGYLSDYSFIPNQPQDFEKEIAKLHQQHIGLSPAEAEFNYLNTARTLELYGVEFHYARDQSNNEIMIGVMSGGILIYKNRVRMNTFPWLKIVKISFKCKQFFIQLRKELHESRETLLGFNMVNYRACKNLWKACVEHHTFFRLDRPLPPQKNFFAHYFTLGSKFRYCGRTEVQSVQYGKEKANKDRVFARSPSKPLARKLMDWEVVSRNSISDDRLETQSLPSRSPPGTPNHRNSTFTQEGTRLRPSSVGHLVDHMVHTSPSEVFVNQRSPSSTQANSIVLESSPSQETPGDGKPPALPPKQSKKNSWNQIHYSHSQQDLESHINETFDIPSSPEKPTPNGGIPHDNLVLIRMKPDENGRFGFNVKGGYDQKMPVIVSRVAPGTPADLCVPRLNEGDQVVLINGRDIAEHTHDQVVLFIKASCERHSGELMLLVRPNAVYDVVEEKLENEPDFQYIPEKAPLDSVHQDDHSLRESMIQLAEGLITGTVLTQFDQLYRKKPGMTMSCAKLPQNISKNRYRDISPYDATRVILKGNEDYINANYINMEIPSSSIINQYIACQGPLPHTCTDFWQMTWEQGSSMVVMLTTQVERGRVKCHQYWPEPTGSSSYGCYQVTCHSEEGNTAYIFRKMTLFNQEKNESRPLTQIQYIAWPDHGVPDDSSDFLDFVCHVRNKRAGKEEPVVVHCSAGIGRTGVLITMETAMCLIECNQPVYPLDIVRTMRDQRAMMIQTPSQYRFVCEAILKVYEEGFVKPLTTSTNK
Description: Inhibitory activity against Protein tyrosine phosphatase PTPmeg-1.

The target in assay [10] is T2, Tyrosine-protein phosphatase non-receptor type 1. Description: Binding affinity towards the binding site in PTP1B enzyme.

The source of these data is ChEMBL document CHEMBL1134320, “Structure of protein tyrosine phosphatase 1B in complex with inhibitors bearing two phosphotyrosine mimetics” (J Med Chem, 2001).

pIC50, pKi: −log10 of the molar value.

By pIC50 is commonly meant the IC50 on a negative log10 scale, so that one unit is a factor of ten. As usually defined, the pKi is the negative decadic logarithm of the Ki, by convention in mol/L. As for `O=P(O)(O)C(F)(F)c1ccc(CCCCc2ccc(C(F)(F)P(=O)(O)O)cc2)cc1`, the pIC50 in assay [1] was 5.19; in [2] it was 5.36; in assay [3], 3.70; in assay [5], 3.47; in [6], 4.51; in assay [7], 4.04. In assay [4], the pKi was 5.82.

As for `O=P(O)(O)C(F)(F)c1ccc(COc2ccc(OCc3ccc(C(F)(F)P(=O)(O)O)cc3)cc2)cc1`, the pIC50 in [1] was 5.34; in assay [2], 5.38; in assay [8] it was 4.52; in assay [3], 4.85; in assay [5] it was 4.82; in assay [9], 3.84. The pIC50 in [6] is 5.20; in assay [7], 4.80.

In the case of `O=P(O)(O)C(F)(F)c1ccc(COc2cccc(OCc3ccc(C(F)(F)P(=O)(O)O)cc3)c2)cc1`, the pIC50 in assay [1] is 5.10; in assay [2] it was 5.28; in assay [8] it was 3.79; in assay [3], 3.97; in assay [5], 4.11; in [6], 4.80. For the same compound, the pIC50 in assay [7] was 4.49.

On to `O=P(O)(O)C(F)(F)c1ccc(COc2ccccc2OCc2ccc(C(F)(F)P(=O)(O)O)cc2)cc1`, for which the pIC50 in assay [1] was 5.49; in [2] it was 5.77; in assay [8], 3.79; in [3], 4.38; in assay [5], 4.11; in assay [6] it was 4.82. In assay [7], this compound had a pIC50 of 4.22.

For the compound `O=C(CCc1ccc(C(F)(F)P(=O)(O)O)cc1)Nc1cc(NC(=O)CCc2ccc(C(F)(F)P(=O)(O)O)cc2)cc(C(=O)NCc2ccc(C(=O)O)cc2)c1`, the pKi in assay [10] was 6.03.

As to `O=P(O)(O)C(F)(F)c1ccc(COCCOCc2ccc(C(F)(F)P(=O)(O)O)cc2)cc1`, the pIC50 was 5.21 in assay [1]; 5.41 in assay [2]; 3.63 in assay [3]; 3.52 in [5]; 4.21 in assay [6]; 3.82 in assay [7].
